The values that follow come from ChEMBL document CHEMBL1137201, “A virtual screening approach to finding novel and potent antagonists at the melanin-concentrating hormone 1 receptor” (J Med Chem, 2004).

The structures appear in SMILES notation.

The target in the first assay is T1, Melanin-concentrating hormone receptor 1 (Homo sapiens, UniProt Q99705). The assay can be described thus: Percent inhibition of Melanin-concentrating hormone 1 receptor expressed in CHO cells at 10 uM. It is filed as cell-based. The essentials: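 Same SPA radioligand binding setup: CHO MCH-1R membranes with 0.4 nM 125I-[Phe13,Tyr19]-MCH and WGA beads, 1 h at room temperature, 1 μM MCH for nonspecific binding. Compounds were screened at a single 10 μM concentration, and actives were retested in duplicate at 10 μM. Read-out is percent inhibition of specific binding.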
T1 sequence (Q99705 whole entry): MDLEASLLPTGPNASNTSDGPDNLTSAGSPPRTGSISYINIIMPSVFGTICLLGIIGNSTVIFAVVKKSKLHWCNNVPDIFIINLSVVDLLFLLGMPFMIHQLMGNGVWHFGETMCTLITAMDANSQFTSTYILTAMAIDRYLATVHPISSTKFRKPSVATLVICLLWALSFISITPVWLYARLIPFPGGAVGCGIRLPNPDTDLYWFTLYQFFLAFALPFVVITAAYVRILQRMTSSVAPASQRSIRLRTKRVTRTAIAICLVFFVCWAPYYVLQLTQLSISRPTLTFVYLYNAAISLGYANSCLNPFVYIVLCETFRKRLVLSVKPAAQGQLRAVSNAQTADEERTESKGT
Regarding `Cc1cc(N2CCN(C)CC2)nc2ccc(NC(=O)CCC3CCCC3)cc12`, the inhibition – broadly, the share of the control response that was lost under treatment – was 11.6%.

For a further assay, the target named is T1, Melanin-concentrating hormone receptor 1. In words: Inhibition of Melanin-concentrating hormone 1 receptor expressed in CHO cells. In kind it is cell-based.
For `Cc1cc(N2CCN(C)CC2)nc2ccc(NC(=O)C(C)Oc3ccc(Cl)cc3Cl)cc12` (stereo not given), the half-maximal inhibitory concentration (IC50) (as a rule, the concentration at which inhibition is half-maximal) turned out to be 790 nM.

In turn, `CCN1CCN(c2cc(C)c3cc(NC(=O)CSc4ccncc4)ccc3n2)CC1` displayed an IC50 of 8200 nM. Compared with the last compound, the IC50 is about 10-fold higher.

Compound `CCN1CCN(c2cc(C)c3cc(NC(=O)CCc4ccc(OC)cc4)ccc3n2)CC1` gave a half-maximal inhibitory concentration (IC50) of 730 nM. This IC50 is about 11-fold lower than that of the compound before.

`CCN1CCN(c2cc(C)c3cc(NC(=O)C(C)Oc4ccc(Cl)cc4Cl)ccc3n2)CC1` (stereo not given) yielded an IC50 of 230 nM.

On to `CN(C)CC1CCc2cc(NC(=O)c3ccc(-c4ccc(F)cc4)cc3)ccc2C1` (stereo not given), for which the IC50 amounted to 5.5 nM.

Consider `COc1ccc(CCC(=O)Nc2ccc3nc(N4CCN(C)CC4)cc(C)c3c2)cc1`, for which the concentration for half-maximal inhibition (IC50) turned out to be 250 nM.

As for `CCN1CCN(c2cc(C)c3cc(NC(=O)COc4cccc(C)c4)ccc3n2)CC1`, the IC50 amounted to 6600 nM.

`O=C1c2cc(OCCC3CCN(Cc4ccc(C5=NCCN5)cc4)CC3)ccc2CCCN1Cc1ccccc1` yielded an IC50 of 300 nM. This IC50 lies about 22-fold lower than the previous one.

`O=C(CNC(=O)OCc1ccccc1)NCC(CCCN1CCC(c2ccccc2)CC1)(c1ccccc1)c1ccccc1` returned a half-maximal inhibitory concentration (IC50) of 5 nM. Compared with the last compound, the IC50 is about 60-fold lower.

Another assay shares this target. The assay can be described thus: (§1) Binding affinity for Melanin-concentrating hormone 1 receptor expressed in CHO cells. It is filed as cell-based. The essentials:
(§2)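 Scintillation proximity binding: CHO membranes (5 μg) overexpressing MCH-1R with wheat germ agglutinin SPA beads and 0.4 nM 125I-[Phe13,Tyr19]-MCH, 1 h at room temperature. Nonspecific binding was taken with 1 μM MCH. Bound label was scintillation-counted. IC50 came from six-point semilog concentration–response curves.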
Consider `CC(=O)N[C@@H]1CCN(CCCCN(C(=O)Nc2ccc(F)c(Cl)c2)c2ccc(-c3cccc(C#N)c3)cc2)C1`, for which the Ki (usually the equilibrium dissociation constant of an inhibitor or competing ligand from its target) is below 100 nM.

In the case of `COc1cc(N2CCN(C[C@H]3C[C@@H]3c3ccccc3)CC2)ccc1Br`, the inhibition constant Ki is below 1000 nM.

`CC[C@H](NC(=O)c1ccc(CC2CCN(Cc3ccc4c(c3)OCO4)CC2)cc1)c1ccc(C(=O)OC)cc1` displayed an inhibition constant (Ki) of at most 1500 nM.

The next assay has the same target. The assay is described as §1. In kind it is cell-based. In short, it runs like this: as §2
In the case of `CCCCN(CCCC)c1ccc(CNC[C@H]2CC[C@H](N(C)C(=O)c3cccc4ccccc34)CC2)cc1`, the Kb was 284 nM.

With `O=C(CCCN1CCC(O)(c2ccc(Cl)cc2)CC1)c1ccc(Cl)cc1`, the Kb was found to be 9 nM.
